From ChEMBL document CHEMBL4118140, “Synthesis and in vitro evaluation of homoisoflavonoids as potent inhibitors of nitric oxide production in RAW-264.7 cells” (Bioorg Med Chem Lett, 2018)
Calls of active or inactive are those of the source. The calls are words filed in the database; no cut-off is given here.

What was measured:
[1] = tested on: RAW264.7; assay: Antiinflammatory activity in mouse RAW264.7 cells assessed as reduction in LPS-induced NO production at 10 uM after 18 hrs by Griess assay relative to control; assay type: functional; conditions: RAW264.7, 18 h
In short: (§1)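 RAW 264.7 macrophages were stimulated with LPS together with test compound at 0.1, 1, 10, 25, 50 and 100 (six levels), with L-NMMA as the reference inhibitor. NO production was measured and expressed as % of the LPS-only control, with inhibition = 100 − that value. Results are mean ± SEM, n = 3, and IC50 came from the concentration series.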

[2] = tested on: RAW264.7; assay: Antiinflammatory activity in mouse RAW264.7 cells assessed as reduction in LPS-induced NO production at 1 uM after 18 hrs by Griess assay relative to control; assay type: functional; conditions: RAW264.7, 18 h; in short: as §1
[3] = tested on: RAW264.7; assay: Antiinflammatory activity in mouse RAW264.7 cells assessed as reduction in LPS-induced NO production after 18 hrs by Griess assay; assay type: functional, cell-based; conditions: RAW264.7, 18 h; in short: as §1
[4] = tested on: RAW264.7; assay: Inhibition of iNOS expression in LPS-stimulated mouse RAW264.7 cells at 10 uM after 18 hrs by Western blot method; assay type: functional, cell-based
[5] = Cytotoxicity against mouse RAW264.7 cells assessed as cell viability at 100 uM after 24 hrs by CellTiter96 AQueous one solution cell proliferation assay (reference value: 100 +/- 2.4%); assay type: cell-based; conditions: read-out: Activity
[6] = Cytotoxicity against mouse RAW264.7 cells assessed as cell viability at 1 uM after 24 hrs by CellTiter96 AQueous one solution cell proliferation assay (reference value: 100 +/- 2.4%); assay type: cell-based; conditions: read-out: Activity
[7] = Cytotoxicity against mouse RAW264.7 cells assessed as cell viability at 50 uM after 24 hrs by CellTiter96 AQueous one solution cell proliferation assay (reference value: 100 +/- 2.4%); assay type: cell-based; conditions: read-out: Activity
[8] = Cytotoxicity against mouse RAW264.7 cells assessed as cell viability at 10 uM after 24 hrs by CellTiter96 AQueous one solution cell proliferation assay (reference value: 100 +/- 2.4%); assay type: cell-based; conditions: read-out: Activity
[9] = tested on: RAW264.7; assay: Effect on beta-actin expression in LPS-stimulated mouse RAW264.7 cells at 10 uM after 18 hrs by Western blot method; assay type: cell-based; conditions: raw264.7, 18 h

Work on `CNC(=N)NCCC[C@H](N)C(=O)O` [TILARGININE] yielded an inhibition at 10 µM [1] of 14.2%, an inhibition at 1 µM [2] of -12.5% and an IC50 [3] of 16.1 µM.

With `COc1cc2c(c(OC)c1OC)C(=O)/C(=C/c1ccccc1O)CO2` the inhibition at 10 µM [1] was 83%, the “iNOS expression inhibition (active/inactive)” value [4] was “Active” and the viability at 24 h, 100 µM [5] was 10.9%. For the same compound, the inhibition at 1 µM [2] was 16.2%, the viability at 24 h, 1 µM [6] was 94.6% and the viability at 24 h, 50 µM [7] was 11.8%. The viability at 24 h, 10 µM [8] was 93.4%, the IC50 [3] was 2.91 µM and the Activity [9] was “Non-Toxic”.

`COc1cc(OC)c2c(c1)OCC(Cc1ccccc1O)C2=O` (racemic) showed an inhibition at 10 µM [1] of 20.5%, a viability at 24 h, 100 µM [5] of 41.3% and an inhibition at 1 µM [2] of -2.8%. It also gave a viability at 24 h, 1 µM [6] of 98.6%, a viability at 24 h, 50 µM [7] of 55.2% and a viability at 24 h, 10 µM [8] of 165%. It also gave an IC50 [3] of 14.2 µM.

For `COc1cc(O)c2c(c1)OC/C(=C\c1ccccc1O)C2=O`, the inhibition at 10 µM [1] was 92.5%, the “iNOS expression inhibition (active/inactive)” value [4] was “Active” and the viability at 24 h, 100 µM [5] was 11%. It also gave an inhibition at 1 µM [2] of 21.1%, a viability at 24 h, 1 µM [6] of 94% and a viability at 24 h, 50 µM [7] of 10.7%. For the same compound, the viability at 24 h, 10 µM [8] was 97%, the IC50 [3] was 2.09 µM and the Activity [9] was “Non-Toxic”.

For `COc1cc(OC)c2c(c1)OC/C(=C\c1ccccc1O)C2=O`, the inhibition at 10 µM [1] was 97.2%, the “iNOS expression inhibition (active/inactive)” value [4] was “Active” and the viability at 24 h, 100 µM [5] was 11.7%. The inhibition at 1 µM [2] was 38.5%, the viability at 24 h, 1 µM [6] was 108% and the viability at 24 h, 50 µM [7] was 13.3%. For the same compound, the viability at 24 h, 10 µM [8] was 114%, the IC50 [3] was 1.26 µM and the Activity [9] was “Non-Toxic”.

Compound `COc1cc2c(c(OC)c1OC)C(=O)C(Cc1ccccc1O)CO2` (racemic) has an inhibition at 10 µM [1] of 15.9%, a viability at 24 h, 100 µM [5] of 44% and an inhibition at 1 µM [2] of -24.6%. The viability at 24 h, 1 µM [6] was 89.6%, the viability at 24 h, 50 µM [7] was 58.7% and the viability at 24 h, 10 µM [8] was 87.2%. The IC50 [3] was 13.4 µM.

With `COc1cc2c(c(O)c1OC)C(=O)C(Cc1ccccc1O)CO2` (racemic) the inhibition at 10 µM [1] was 34.1%, the viability at 24 h, 100 µM [5] was 15.5% and the inhibition at 1 µM [2] was -11.8%. It also gave a viability at 24 h, 1 µM [6] of 97.6%, a viability at 24 h, 50 µM [7] of 41.1% and a viability at 24 h, 10 µM [8] of 96.7%. The IC50 [3] was 12.2 µM.

For `COc1ccc2c(c1)OC/C(=C\c1ccccc1O)C2=O`, the inhibition at 10 µM [1] was 91.4%, the “iNOS expression inhibition (active/inactive)” value [4] was “Active” and the viability at 24 h, 100 µM [5] was 11.1%. The inhibition at 1 µM [2] was 28.4%, the viability at 24 h, 1 µM [6] was 102% and the viability at 24 h, 50 µM [7] was 11%. The viability at 24 h, 10 µM [8] was 97.7%, the IC50 [3] was 1.75 µM and the Activity [9] was “Non-Toxic”.

With `COc1cc(O)c2c(c1)OCC(Cc1ccccc1O)C2=O` (centres undefined) the inhibition at 10 µM [1] was 38%, the viability at 24 h, 100 µM [5] was 12.5% and the inhibition at 1 µM [2] was 2.8%. The viability at 24 h, 1 µM [6] was 97.7%, the viability at 24 h, 50 µM [7] was 34.2% and the viability at 24 h, 10 µM [8] was 81.1%. For the same compound, the IC50 [3] was 12.4 µM.

`COc1ccc2c(c1)OCC(Cc1ccccc1O)C2=O` (centres undefined) showed an inhibition at 10 µM [1] of 19.7%, a viability at 24 h, 100 µM [5] of 31.5% and an inhibition at 1 µM [2] of 9.2%. It also gave a viability at 24 h, 1 µM [6] of 152%, a viability at 24 h, 50 µM [7] of 49.4% and a viability at 24 h, 10 µM [8] of 118%. For the same compound, the IC50 [3] was 14.2 µM.
